# Calls of active or inactive are those of the source. The calls are words filed in the database; no cut-off is given here.
# Biological target: GABA-A receptor; anion channel
# Test: Displacement of [3H]-muscimol from rat cortical synaptic membrane GABAA receptor assessed as inhibition constant by microscint-scintillation method
# Type: cell membranes, Cortex
# How it was run: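 Rat cortical synaptic membranes, washed repeatedly in 50 mM Tris-HCl pH 7.4, 70–80 μg protein. Incubated at 0 °C with 5 nM [3H]-muscimol (final) and a range of test concentrations, then filtered and counted by scintillation. Nonspecific binding defined with 1.0 mM GABA. IC50 converted to Ki by Cheng–Prusoff, triplicate, three independent experiments.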
SMILES,Ki [nM],pKi
O=C(c1ccccc1)N1CCC2(CCNCC2)CC1,1400,–
O=C(c1ccccc1Br)N1CCC2(CCNCC2)CC1,2700,–
O=C(c1ccc(Br)cc1)N1CCC2(CCNCC2)CC1,230,–
Cc1ccccc1C(=O)N1CCC2(CCNCC2)CC1,4200,–
O=C(c1cccc(O)c1)N1CCC2(CCNCC2)CC1,340,6.49
Nc1cccc(C(=O)N2CCC3(CCNCC3)CC2)c1,1200,–
O=C(c1ccc(C(F)(F)F)cc1)N1CCC2(CCNCC2)CC1,2200,–
Cc1cccc(CN2CCC3(CCNCC3)CC2)c1,> 200000,–
O=C(c1ccc(OCc2ccccc2)cc1)N1CCC2(CCNCC2)CC1,1000,–
O=C(c1ccc([N+](=O)[O-])cc1)N1CCC2(CCNCC2)CC1,9400,–
Nc1ccc(C(=O)N2CCC3(CCNCC3)CC2)cc1,710,6.16
COC(=O)N1CCC2(CCNCC2)CC1,37000,–
O=C(c1cccc(Br)c1)N1CCC2(CCNCC2)CC1,300,–
O=C(c1cccc([N+](=O)[O-])c1)N1CCC2(CCNCC2)CC1,1500,–
O=C(c1cccc(OCc2cccs2)c1)N1CCC2(CCNCC2)CC1,1000,–
O=C(c1ccc(O)cc1)N1CCC2(CCNCC2)CC1,860,6.08
CC(=O)N1CCC2(CCNCC2)CC1,> 100000,–
O=C(c1cccc(OCc2ccccc2)c1)N1CCC2(CCNCC2)CC1,1000,–
Brc1ccc(CN2CCC3(CCNCC3)CC2)cc1,27000,–

# Test system: not listed separately
# Test: Antiproliferative activity against human CD4+ve T cells at 33 uM measured after 96 hrs by flow cytometry analysis relative to control
# Type: functional, CD4+ve Th
# How it was run: (§1)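 Human PBMC were isolated from leukocyte cones by density gradient centrifugation and frozen. After overnight high-density culture at 1×10^7 cells/ml, cells were labelled with 5 μM CFSE for 10 min at room temperature and stimulated with soluble anti-CD3 (OKT3) at 100 pg/mL. Culture ran 96 h. Proliferating CD4+ and CD8+ cells were scored by CFSE flow cytometry against a PBS control. n≥6 independent experiments; one-way ANOVA with Tukey.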
row,SMILES,Activity [%]
1,Cc1nnc2n1-c1ccc(Cl)cc1C(c1ccccc1)=NC2 [ALPRAZOLAM],35.7

# Test system: not listed separately
# Test: Antiproliferative activity against human CD8-positive T cells at 33 uM measured after 96 hrs by flow cytometry analysis relative to control
# Type: functional, CD8-positive T cell
# How it was run: as §1
row,SMILES,Activity [%]
1,Cc1nnc2n1-c1ccc(Cl)cc1C(c1ccccc1)=NC2 [ALPRAZOLAM],34.8

# Test system: not listed separately
# Test: Induction of cell proliferation of human CD8-positive T cells at 100 uM measured after 96 hrs by flow cytometry analysis relative to control
# Type: functional
# How it was run: (§2)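 Rescue format on human PBMC. Cells were CFSE-labelled (5 μM), stimulated with anti-CD3 OKT3 at 100 pg/mL, and treated with alprazolam 33 μM plus test agent at 100 μM. Culture ran 96 h. Proliferating CD4+ and CD8+ T cell percentages were measured by flow cytometry. Vehicle controls (methanol, DMSO) were included. n≥6 independent experiments; one-way ANOVA with Tukey.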
row,SMILES,Activity [%]
1,C[N+]1(C)CCc2cc3c(cc2[C@H]1[C@@H]1OC(=O)c2c1ccc1c2OCO1)OCO3.[I-],20

# Test system: CD8-positive T cell
# Test: Antiproliferative activity against mouse CD8-positive T cells at 100 uM measured after 48 hrs by flow cytometry analysis
# Type: functional, cell-based
# How it was run: (§3)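 Splenocytes came from female wild-type BALB/c mice and were red-cell lysed. They were labelled with 5 μM CFSE for 10 min at room temperature and activated with soluble anti-mouse CD3 (145.2C11) at 33 ng/mL. Culture ran 48 h in RPMI with 10% FCS and 2 μM 2-mercaptoethanol. Percent proliferating CD4+ and CD8+ cells was read by flow cytometry. n≥6 independent experiments; one-way ANOVA with Tukey.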
row,SMILES,Activity
1,Cc1nnc2n1-c1ccc(Cl)cc1C(c1ccccc1)=NC2 [ALPRAZOLAM],Active

# Test system: CD4+ve Th
# Test: Antiproliferative activity against mouse CD4+ve Th cells at 100 uM measured after 48 hrs by flow cytometry analysis
# Type: functional, cell-based
# How it was run: as §3
row,SMILES,Activity
1,Cc1nnc2n1-c1ccc(Cl)cc1C(c1ccccc1)=NC2 [ALPRAZOLAM],Active

# Test system: CD4+ve Th
# Test: Induction of cell proliferation of human CD4+ve Th cells at 100 uM measured after 96 hrs by flow cytometry analysis relative to control
# Type: functional
# How it was run: as §2
row,SMILES,Activity [%]
1,C[N+]1(C)CCc2cc3c(cc2[C@H]1[C@@H]1OC(=O)c2c1ccc1c2OCO1)OCO3.[I-],20
